Experimental data: ChEMBL document CHEMBL1153576, “Novel ureas and thioureas of 15-membered azalides with antibacterial activity against key respiratory pathogens” (Eur J Med Chem, 2009)
Values after ≈ are worked out from the molar mass of the structure shown.

Key:
Assay type in all cases: functional
Staphylococcus aureus = experiment: Antibacterial activity against Staphylococcus aureus ATCC 29213 after 16 to 22 hrs by broth microdilution method
In short: (§1)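 Broth microdilution per the CLSI approved standard (sixth edition), using two-fold serial dilutions of compound in Mueller–Hinton broth. Stocks at 5 mg/ml in DMF. Inoculum came from a direct colony suspension adjusted by turbidity to about 5 × 10⁴ CFU/well final. Trays were incubated at 35 °C for 16–22 h. MIC is the lowest concentration completely inhibiting growth (99% inhibition).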

Streptococcus pneumoniae [1] = experiment: Antibacterial activity against erythromycin-susceptible Streptococcus pneumoniae after 16 to 22 hrs by broth microdilution method
In short: (§2)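 Streptococci tested by CLSI broth microdilution in Mueller–Hinton broth with 5% horse serum, using two-fold serial dilutions. Compounds were dissolved in DMF at 5 mg/ml (stock). Inoculum was a turbidity-adjusted direct colony suspension giving about 5 × 10⁴ CFU/well. Trays were held at 35 °C for 16–22 h. MIC is the lowest concentration completely inhibiting growth (99%).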

Streptococcus pneumoniae [2] = experiment: Antibacterial activity against efflux-mediated macrolide-resistant Streptococcus pneumoniae after 16 to 22 hrs by broth microdilution method
In short: (§3)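 Two-fold serial dilutions in microdilution trays, following the CLSI dilution standard for aerobic bacteria. Medium was Mueller–Hinton broth with 5% horse serum for streptococci. Stocks were made at 5 mg/ml in DMF. Inoculum came from a direct colony suspension adjusted by turbidity to about 5 × 10⁴ CFU/well final. Incubation was at 35 °C for 16–22 h. MIC is the lowest concentration completely inhibiting growth (99% inhibition).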

Streptococcus pneumoniae [3] = experiment: Antibacterial activity against constitutive macrolide-lincosamide-streptogramin-resistant Streptococcus pneumoniae after 16 to 22 hrs by broth microdilution method; in short: as §3
Streptococcus pyogenes [4] = experiment: Antibacterial activity against erythromycin-susceptible Streptococcus pyogenes after 16 to 22 hrs by broth microdilution method; in short: as §2
Streptococcus pyogenes [5] = experiment: Antibacterial activity against inducible macrolide-lincosamide-streptogramin-resistant Streptococcus pyogenes 16 to 22 hrs by broth microdilution method; in short: as §3
Streptococcus pyogenes [6] = experiment: Antibacterial activity against efflux-mediated macrolide-resistance Streptococcus pyogenes after 16 to 22 hrs by broth microdilution method; in short: as §3
Moraxella catarrhalis = experiment: Antibacterial activity against Moraxella catarrhalis ATCC 23246 after 16 to 22 hrs by broth dilution method; in short: as §1
Haemophilus influenzae = experiment: Antibacterial activity against Haemophilus influenzae ATCC 49247 after 16 to 22 hrs by broth dilution method
In short: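 Microdilution trays following the CLSI standard, with two-fold serial dilutions in supplemented broth suited to H. influenzae. DMF stocks at 5 mg/ml. Inoculum prepared from a turbidity-adjusted direct colony suspension to about 5 × 10⁴ CFU/well final. Incubated at 35 °C for 16–22 h. MIC is the lowest concentration giving complete (99%) growth inhibition.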

Enterococcus faecalis = experiment: Antibacterial activity against Enterococcus faecalis ATCC 29212 after 16 to 22 hrs by broth dilution method; in short: as §1
Escherichia coli = experiment: Antibacterial activity against Escherichia coli ATCC 25922 after 16 to 22 hrs by broth dilution method; in short: as §1

Compound | MIC (Staphylococcus aureus) [µg/mL] | MIC (Streptococcus pneumoniae [1]) [µg/mL] | MIC (Streptococcus pneumoniae [2]) [µg/mL] | MIC (Streptococcus pneumoniae [3]) [µg/mL] | MIC (Streptococcus pyogenes [4]) [µg/mL] | MIC (Streptococcus pyogenes [5]) [µg/mL] | MIC (Streptococcus pyogenes [6]) [µg/mL] | MIC (Moraxella catarrhalis) [µg/mL] | MIC (Haemophilus influenzae) [µg/mL] | MIC (Enterococcus faecalis) [µg/mL] | MIC (Escherichia coli) [µg/mL]
CC[C@H]1OC(=O)[C@H](C)[C@@H](O[C@H]2C[C@@](C)(OC)[C@@H](O)[C@H](C)O2)[C@H](C)[C@@H](O[C@@H]2O[C@H](C)C[C@H](N(C)C)[C@H]2O)[C@](C)(O)C[C@@H](C)CN(CCCN(CCC#N)C(=S)NCCc2ccccc2)[C@H](C)[C@@H](O)[C@]1(C)O | 1 (≈ 0.992 µM) | ≤ 0.125 | 32 (≈ 31.7 µM) | 64 (≈ 63.5 µM) | ≤ 0.125 | 8 (≈ 7.93 µM) | 16 (≈ 15.9 µM) | 2 (≈ 1.98 µM) | 4 (≈ 3.97 µM) | 32 (≈ 31.7 µM) | 16 (≈ 15.9 µM)
CC[C@H]1OC(=O)[C@H](C)[C@@H](O[C@H]2C[C@@](C)(OC)[C@@H](O)[C@H](C)O2)[C@H](C)[C@@H](O[C@@H]2O[C@H](C)C[C@H](N(C)C)[C@H]2O)[C@](C)(O)C[C@@H](C)CN(CCCNC(=O)NC(C)C)[C@H](C)[C@@H](O)[C@]1(C)O | 2 (≈ 2.28 µM) | ≤ 0.125 | 32 (≈ 36.5 µM) | > 64 | ≤ 0.125 | 8 (≈ 9.12 µM) | 32 (≈ 36.5 µM) | 1 (≈ 1.14 µM) | 16 (≈ 18.2 µM) | 32 (≈ 36.5 µM) | 16 (≈ 18.2 µM)
CC[C@H]1OC(=O)[C@H](C)[C@@H](O[C@H]2C[C@@](C)(OC)[C@@H](O)[C@H](C)O2)[C@H](C)[C@@H](O[C@@H]2O[C@H](C)C[C@H](N(C)C)[C@H]2O)[C@](C)(O)C[C@@H](C)CN(CCCN(CCC#N)C(=S)NCCCc2ccccc2)[C@H](C)[C@@H](O)[C@]1(C)O | 1 (≈ 0.978 µM) | ≤ 0.125 | 32 (≈ 31.3 µM) | 32 (≈ 31.3 µM) | ≤ 0.125 | 8 (≈ 7.82 µM) | 16 (≈ 15.6 µM) | 4 (≈ 3.91 µM) | 4 (≈ 3.91 µM) | 16 (≈ 15.6 µM) | 16 (≈ 15.6 µM)
CC[C@H]1OC(=O)[C@H](C)[C@@H](O[C@H]2C[C@@](C)(OC)[C@@H](O)[C@H](C)O2)[C@H](C)[C@@H](O[C@@H]2O[C@H](C)C[C@H](N(C)C)[C@H]2O)[C@](C)(O)C[C@@H](C)CN(CCCN(CCC#N)C(=O)NC(C)C)[C@H](C)[C@@H](O)[C@]1(C)O | 4 (≈ 4.3 µM) | ≤ 0.125 | 32 (≈ 34.4 µM) | > 64 | ≤ 0.125 | 32 (≈ 34.4 µM) | 32 (≈ 34.4 µM) | 0.5 (≈ 0.537 µM) | 4 (≈ 4.3 µM) | 64 (≈ 68.8 µM) | 16 (≈ 17.2 µM)
CC[C@H]1OC(=O)[C@H](C)[C@@H](O[C@H]2C[C@@](C)(OC)[C@@H](O)[C@H](C)O2)[C@H](C)[C@@H](O[C@@H]2O[C@H](C)C[C@H](N(C)C)[C@H]2O)[C@](C)(O)C[C@@H](C)CN(CCCN(CCC#N)C(=S)Nc2cccc3ccccc23)[C@H](C)[C@@H](O)[C@]1(C)O | 4 (≈ 3.88 µM) | ≤ 0.125 | 16 (≈ 15.5 µM) | 64 (≈ 62.1 µM) | ≤ 0.125 | 32 (≈ 31.1 µM) | 32 (≈ 31.1 µM) | 4 (≈ 3.88 µM) | 8 (≈ 7.76 µM) | 32 (≈ 31.1 µM) | 8 (≈ 7.76 µM)
CC[C@H]1OC(=O)[C@H](C)[C@@H](O[C@H]2C[C@@](C)(OC)[C@@H](O)[C@H](C)O2)[C@H](C)[C@@H](O[C@@H]2O[C@H](C)C[C@H](N(C)C)[C@H]2O)[C@](C)(O)C[C@@H](C)CN(CCCNC(=S)Nc2cccc3ccccc23)[C@H](C)[C@@H](O)[C@]1(C)O | 1 (≈ 1.02 µM) | ≤ 0.125 | 4 (≈ 4.09 µM) | > 64 | ≤ 0.125 | 4 (≈ 4.09 µM) | 4 (≈ 4.09 µM) | 1 (≈ 1.02 µM) | 2 (≈ 2.05 µM) | 8 (≈ 8.19 µM) | 8 (≈ 8.19 µM)
CC[C@H]1OC(=O)[C@H](C)[C@@H](O[C@H]2C[C@@](C)(OC)[C@@H](O)[C@H](C)O2)[C@H](C)[C@@H](O[C@@H]2O[C@H](C)C[C@H](N(C)C)[C@H]2O)[C@](C)(O)C[C@@H](C)CN(CCCNC(=O)NC(C)c2cccc3ccccc23)[C@H](C)[C@@H](O)[C@]1(C)O (stereo not given in full) | 1 (≈ 1.01 µM) | ≤ 0.125 | 16 (≈ 16.2 µM) | 16 (≈ 16.2 µM) | ≤ 0.125 | 2 (≈ 2.02 µM) | 8 (≈ 8.09 µM) | 0.25 (≈ 0.253 µM) | 2 (≈ 2.02 µM) | 8 (≈ 8.09 µM) | 32 (≈ 32.3 µM)
CC[C@H]1OC(=O)[C@H](C)[C@@H](O[C@H]2C[C@@](C)(OC)[C@@H](O)[C@H](C)O2)[C@H](C)[C@@H](O[C@@H]2O[C@H](C)C[C@H](N(C)C)[C@H]2O)[C@](C)(O)C[C@@H](C)CN(CCCNC(=S)NCCc2ccccc2)[C@H](C)[C@@H](O)[C@]1(C)O | 1 (≈ 1.05 µM) | ≤ 0.125 | 8 (≈ 8.37 µM) | > 64 | ≤ 0.125 | 4 (≈ 4.19 µM) | 4 (≈ 4.19 µM) | 1 (≈ 1.05 µM) | 2 (≈ 2.09 µM) | 16 (≈ 16.7 µM) | 32 (≈ 33.5 µM)
CC[C@H]1OC(=O)[C@H](C)[C@@H](O[C@H]2C[C@@](C)(OC)[C@@H](O)[C@H](C)O2)[C@H](C)[C@@H](O[C@@H]2O[C@H](C)C[C@H](N(C)C)[C@H]2O)[C@](C)(O)C[C@@H](C)CN(CCCN(CCC#N)C(=O)NCCc2ccccc2)[C@H](C)[C@@H](O)[C@]1(C)O | 4 (≈ 4.03 µM) | ≤ 0.125 | 64 (≈ 64.5 µM) | > 64 | ≤ 0.125 | 32 (≈ 32.2 µM) | 64 (≈ 64.5 µM) | 16 (≈ 16.1 µM) | 32 (≈ 32.2 µM) | 64 (≈ 64.5 µM) | > 64
CC[C@H]1OC(=O)[C@H](C)[C@@H](O[C@H]2C[C@@](C)(OC)[C@@H](O)[C@H](C)O2)[C@H](C)[C@@H](O[C@@H]2O[C@H](C)C[C@H](N(C)C)[C@H]2O)[C@](C)(O)C[C@@H](C)CN(CCCN(CCC#N)C(=O)NC(C)c2cccc3ccccc23)[C@H](C)[C@@H](O)[C@]1(C)O (stereo not given in full) | 2 (≈ 1.92 µM) | ≤ 0.125 | 32 (≈ 30.7 µM) | 16 (≈ 15.3 µM) | ≤ 0.125 | 8 (≈ 7.67 µM) | 8 (≈ 7.67 µM) | 0.5 (≈ 0.48 µM) | 2 (≈ 1.92 µM) | 16 (≈ 15.3 µM) | 32 (≈ 30.7 µM)
